Source: PubChem
Shown are actives, neighbours in structure and some others; about 0.77% of the full set was active somewhere.
mIAP activ: mouse IAP activation; muIAP, CDP-Star luminescence, 30 min; stronger effect = higher value; 1 = vehicle-only enzyme signal, 0 = enzyme-free wells; activation factor at 10 µM; 330,000 compounds, 0.24% hits;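 active = activation factor of at least 2 at 20 µM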
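also added = chemiluminescent substrate CDP-Star | test system = mouse IAP enzyme | signal = chemiluminescence readout | compound = DMSO-dissolved test compounds | incubation = 30 min at room temperature | benchmarks = DMSO wells, no-enzyme wells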
bIAP activator: intestinal alkaline phosphatase (bovine) activation; purified bovine IAP, CDP-star luminescence, 30 min; stronger effect = higher value; fold of DMSO-control signal, blank-subtracted; activation factor at 20 µM; 200,000 compounds, 0.17% hits; AID 1016;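 active = activation factor of 2 or more at 20 µM, a signal rise over negative controls twice the positive control's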
hIAP inh: human IAP inhibition. purified IAP, CDP-Star luminescence, 30 min. inhibition, % at 10 µM. 330,000 compounds, 0.12% hits. AID 2544;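 active = inhibition reaching a set limit with compound at 10 µM in the primary screen, cut at about 35% in these data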
Target sequence (P09923 whole entry, looked up): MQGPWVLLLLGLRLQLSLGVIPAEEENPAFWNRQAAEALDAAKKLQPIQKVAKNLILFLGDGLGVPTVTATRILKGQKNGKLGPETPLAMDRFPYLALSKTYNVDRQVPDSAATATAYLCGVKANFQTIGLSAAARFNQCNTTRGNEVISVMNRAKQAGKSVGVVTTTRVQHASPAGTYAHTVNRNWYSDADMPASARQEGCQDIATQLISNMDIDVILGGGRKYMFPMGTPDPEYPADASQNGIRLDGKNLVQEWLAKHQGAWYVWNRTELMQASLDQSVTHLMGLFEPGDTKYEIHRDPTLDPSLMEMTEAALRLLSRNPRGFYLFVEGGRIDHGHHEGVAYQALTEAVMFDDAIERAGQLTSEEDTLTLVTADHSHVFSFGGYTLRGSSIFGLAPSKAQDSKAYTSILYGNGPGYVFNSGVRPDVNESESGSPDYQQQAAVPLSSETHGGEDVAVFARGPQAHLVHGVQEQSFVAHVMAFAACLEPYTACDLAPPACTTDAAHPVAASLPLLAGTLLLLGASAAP
bIAP inh: intestinal alkaline phosphatase (bovine) inhibition; purified bovine IAP, CDP-star luminescence, 30 min; inhibition, % at 20 µM; 190,000 tested, under 10 active;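 active = over 50% inhibition of intestinal alkaline phosphatase at 20 µM in the single-dose screen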
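Assay system: bovine IAP enzyme; medium: DEA buffer 100 mM, pH 9.8, with MgCl2 1.0 mM, ZnCl2 0.02 mM; doses: 20 µM single dose; incubation: enzyme reaction for 30 min at room temperature; detection: CDP-star luminescence signal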
hIAP act: human IAP activation; activation factor at 10 µM; purified human IAP, CDP-Star luminescence, 30 min; stronger effect = higher value; 1 = vehicle-only enzyme, 0 = enzyme-free background; 330,000 compounds, 0.16% hits;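 active = activation factor of the enzyme at least 2-fold when tested at 20 µM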
mIAP block: mouse IAP inhibition; inhibition, % at 10 µM; purified mouse IAP, CDP-Star luminescence, 30 min; 330,000 compounds, 0.2% hits;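 active = inhibition of at least 40% at 10 µM in the primary screen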
mIAP inh confirm: mouse IAP inhibition confirmation. purified mouse IAP, CDP-Star luminescence, 30 min. shares compounds with mIAP block. 11,000 compounds, 4.7% hits. inhibition, % at 10 µM;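 active = inhibition of at least 40% at 10 µM in either of the two replicates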
A number is an active result.

Results for CCOC(=O)C1=C(CC)Nc2ccccc2N/C1=N\S(=O)(=O)c1ccccc1OC ?
mIAP activ: inactive; hIAP inh: inactive; hIAP act: inactive; mIAP block: inactive

What do the screens show for `C=CCN(c1ccccc1)S(=O)(=O)c1cc(C(=O)NC2=NCCS2)ccc1Cl`?
mIAP activ: inactive; bIAP activator: inactive; hIAP inh: inactive; bIAP inh: inactive; hIAP act: inactive; mIAP block: inactive

Results for CC(C)OC(=O)NCCOC(=O)Nc1cccc(Cl)c1 ?
mIAP activ: 2; bIAP activator: inactive; hIAP inh: inactive; bIAP inh: inactive; hIAP act: inactive; mIAP block: inactive; mIAP inh confirm: inactive

What do the screens show for `COCCN=c1scc(-c2ccco2)n1/N=C/c1ccc(O)c(O)c1O`?
mIAP activ: inactive; bIAP activator: inactive; hIAP inh: inactive; bIAP inh: inactive; hIAP act: inactive; mIAP block: 54.3; mIAP inh confirm: 52.9

What do the screens show for `Cc1cccc(NC(=S)NNC(=O)Cc2ccccc2)c1`?
mIAP activ: inactive; bIAP activator: inactive; hIAP inh: inactive; bIAP inh: inactive; hIAP act: inactive; mIAP block: inactive

How did O=C(O)COc1ccc(/C=C/c2nc(-c3ccccc3O)n[nH]2)cc1 do in these assays?
mIAP activ: inactive; hIAP inh: inactive; hIAP act: inactive; mIAP block: 52; mIAP inh confirm: 62

What do the screens show for `C(=N\C(/N=C/c1ccco1)c1ccco1)/c1ccco1`?
mIAP activ: inactive; bIAP activator: inactive; hIAP inh: inactive; bIAP inh: inactive; hIAP act: inactive; mIAP block: 73; mIAP inh confirm: 75

Results for O=C(NCCc1ccccc1)C1(c2ccccc2)CC1(Cl)Cl (stereo not given) ?
mIAP activ: inactive; bIAP activator: inactive; hIAP inh: inactive; bIAP inh: inactive; hIAP act: inactive; mIAP block: inactive

What do the screens show for `O=c1c(OC2OC(CO)C(O)C(O)C2OC2OC(CO)C(O)C(O)C2O)c(-c2ccc(O)cc2)oc2cc(O)cc(O)c12` (stereo not given)?
mIAP activ: inactive; hIAP inh: inactive; hIAP act: inactive; mIAP block: 43; mIAP inh confirm: 55

What do the screens show for `O=C(Nc1ccc(F)cc1)C1(S(=O)(=O)c2ccc(Cl)cc2)CC1`?
mIAP activ: inactive; hIAP inh: inactive; hIAP act: inactive; mIAP block: inactive

How did Nc1nc(-c2cccs2)cs1 do in these assays?
mIAP activ: inactive; bIAP activator: inactive; hIAP inh: inactive; bIAP inh: inactive; hIAP act: inactive; mIAP block: 46; mIAP inh confirm: 52

How did O=C(Nc1ccccc1Cl)C1CCN(Cc2cnn(-c3ccccc3)c2-n2cccc2)CC1 do in these assays?
mIAP activ: inactive; bIAP activator: inactive; hIAP inh: inactive; bIAP inh: inactive; hIAP act: inactive; mIAP block: inactive

How did O=[N+]([O-])c1ncn(C23CC4CC(CC(C4)C2)C3)n1 do in these assays?
mIAP activ: inactive; hIAP inh: inactive; hIAP act: inactive; mIAP block: inactive

How did CC1CCC(NC(=O)c2cc(C3CC3)nn2-c2ccccc2)CC1 (stereo not given) do in these assays?
mIAP activ: inactive; hIAP inh: inactive; hIAP act: inactive; mIAP block: inactive

How did Cc1cc(-c2csc(N)n2)c(C)n1Cc1ccco1 do in these assays?
mIAP activ: inactive; bIAP activator: inactive; hIAP inh: inactive; bIAP inh: inactive; hIAP act: inactive; mIAP block: 51.1; mIAP inh confirm: 42.9

How did CCCCNC(=O)Nc1ccc2c(c1)N(C)C(=O)c1ccccc1S2 do in these assays?
mIAP activ: 2.7; hIAP inh: inactive; hIAP act: inactive; mIAP block: inactive; mIAP inh confirm: inactive

What do the screens show for `O=C1NC(=Nc2ccc(O)cc2)S/C1=C/c1ccco1`?
mIAP activ: inactive; bIAP activator: inactive; hIAP inh: inactive; bIAP inh: inactive; hIAP act: inactive; mIAP block: 56.9; mIAP inh confirm: 77.0

Results for NS(=O)(=O)c1cc(C(=O)N=Nc2c(O)[nH]c3ccccc23)ccc1Cl ?
mIAP activ: inactive; hIAP inh: inactive; hIAP act: inactive; mIAP block: 46; mIAP inh confirm: 48

What do the screens show for `CC1(C)Cc2[nH]c(=O)c(C#N)cc2CS1`?
mIAP activ: inactive; bIAP activator: inactive; hIAP inh: inactive; bIAP inh: inactive; hIAP act: inactive; mIAP block: inactive
